This data set is described as follows: Toxicity liver stage against HepG2, at 10uM. It is filed as cell-based. The arrangement: test concentration 10 uM, cell line HepG2-A16-CD81EGFP. The following applies: human, HepG2-A16-CD81EGFP cells; read-out: INHIBITION
The method, boiled down:
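Uninfected HepG2-A16-CD81EGFP cells, 3 × 10^3 per well, 1536-well, plated on prespotted compound at 10 μM final, parasite-free screening media added to match infected plates; puromycin 10 μM positive, DMSO 0.5% negative; run in parallel with 48 h PbLuc assay at 37 °C, 5% CO2; viability by CellTiter-Glo luminescence, normalized to controls.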
As to `CC[C@H]1CN2CC[C@H]1C[C@@H]2CNCc1ccc(N(C)C)cc1`, the cytotoxicity at 10 µM is -5.66%. `CN(C)C(=O)CN1CCC2(CC1)CC(=O)c1c(ccc3ccccc13)O2`: the cytotoxicity at 10 µM was 3.28%. `COCC(=O)N1C[C@@H](c2cc(O)nc(C)n2)[C@H](c2ccccc2F)C1`: the cytotoxicity at 10 µM is 5.62%. As to `Cc1noc(C)c1-c1ccnc(C2CCN(C3CCOCC3)CC2)c1`, the cytotoxicity at 10 µM was -28.7%. The result for `C[C@]1(O)CN(Cc2ncccc2F)CC[C@@H]1Oc1ccccc1` reads -21%; that for `CN1CCCCC1c1ncc2c(n1)CCN(Cc1ccc(F)cc1)C2` (centres undefined), -17.6%. Regarding `O=C(NCCO)Nc1cnc2cc(Cl)ccc2c1O`, the cytotoxicity at 10 µM was -30.2%. The value for `Fc1cccc(Cl)c1CN1CCC(c2n[nH]c3ncccc23)CC1` was -13.7%; that for `CC(C)Cc1cc(C(=O)N2CCC(N3CCCC3)CC2)cc(O)n1` was 4.64%; that for `COCCN(Cc1ccc(C)o1)C(=O)Nc1nnc(C(F)F)s1` was 1.24%. Consider `CCN1CCN2CCCN(S(=O)(=O)c3cccc(F)c3)C2C1=O` (centres undefined), for which the cytotoxicity at 10 µM turned out to be 5.18%. For the compound `NC(=O)CN1CCN(S(=O)(=O)N2CCCC2c2ccco2)CC1` (centres undefined), the cytotoxicity at 10 µM is -3.48%.

Take `CCCc1cc(N(CCOC)CC(F)F)n2ncnc2n1`: the cytotoxicity at 10 µM was found to be 4.81%. The value for `CCc1oc(C(=O)OC)cc1Cn1cccc(C(F)(F)F)c1=O` was -2.13%; that for `CN(CCCNC(=O)C1CCc2cn[nH]c2C1)c1ccccc1` (centres undefined) was -5.19%.

Consider `CN(Cc1ccncc1)C(=O)Nc1cnn(CC(N)=O)c1`, for which the cytotoxicity at 10 µM is -3.07%. For `Cc1ccc(CNCc2c(C(C)C)nn(C)c2N2CCOCC2)s1`, the cytotoxicity at 10 µM is -3.03%. As to `CCc1ccc(C(=O)O)cc1S(=O)(=O)N(C)c1cccc(C#N)c1`, the cytotoxicity at 10 µM was -2.08%. `CC(C)N(C)C(=O)c1ccc(Cl)c(NC(=O)COCC2CC2)c1`: the cytotoxicity at 10 µM was 6.14%. As to `Cc1ccccc1-n1cnc(Cl)c1C(=O)O`, the cytotoxicity at 10 µM was -4.11%. For the compound `CC(CN(C)C(=O)c1cn(C)nc1-c1ccc(F)cc1F)C(=O)O` (centres undefined), the cytotoxicity at 10 µM is 0.184%. The value for `Cc1nncn1CCNC(=O)C(C)(C)c1cccc(Cl)c1` was 8.55%; that for `Cc1ccc(S(=O)(=O)NCC2COCc3c(C)nnn3C2)cc1F` (centres undefined) was -4.55%.

For the compound `CS(=O)(=O)N1CCC2(CC1)c1ccccc1[C@@H](N1CCSCC1)[C@@H]2O`, the cytotoxicity at 10 µM was -9.71%.

Regarding `Cc1cnc(C(=O)NCC2CCOc3ccccc3C2)cn1` (centres undefined), the cytotoxicity at 10 µM came to 5.06%.

`Cc1ccsc1C(=O)N1C[C@@H](C(=O)O)[C@H](C(C)C)C1`: the cytotoxicity at 10 µM came out at 9.42%. The result for `OC1CCN(C2CCN(c3ccc(Cn4ccnc4)cn3)CC2)CC1` reads -2.05%; that for `NC(=O)c1cncc(Oc2cccc(CN3CCCC3)c2Cl)n1`, -3.47%.

As for `CCc1ccc2occ(CC(=O)N3CCC4(CCCN(C)C4=O)C3)c2c1` (centres undefined), the cytotoxicity at 10 µM is -14.5%. The result for `CCc1nccn1-c1cncc(C2CCCN2Cc2cccnc2)n1` (centres undefined) reads 5.82%. Turning to `CCc1ncc2c(n1)CN(CC(=O)Nc1nnc(C)s1)CC2`, the cytotoxicity at 10 µM stood at 2.94%.

`Cc1noc(C)c1C(=O)NCc1ccc(N2CCOC(C)C2)nc1` (centres undefined): the cytotoxicity at 10 µM is -3.46%. For `Cc1cc(CN(C)C(=O)c2ccnc(N(C)C)c2)no1`, the cytotoxicity at 10 µM amounted to 5.46%. The result for `Cc1nc(C)n(CC2CCCN2Cc2nc3ccccc3n2C)n1` (centres undefined) reads -2.21%. With `Cc1cnn(CC2CN(CC(=O)NCc3ccccn3)CCO2)c1` (centres undefined), the cytotoxicity at 10 µM was -5.8%.

As for `COc1cccc2c(C)c(C(=O)N3CCNCC3C(N)=O)[nH]c12` (centres undefined), the cytotoxicity at 10 µM is 1.67%. The value for `c1cn(-c2cnc(C3CCCNC3)cn2)cn1` (centres undefined) was -25.2%; that for `Cc1cc(C(=O)N2CCO[C@H]3[C@H](OCCN(C)C)CC[C@@H]32)c(C)[nH]1` was 7.07%; that for `NCC1CCC(C(NC(=O)c2ccccn2)c2ccccn2)CC1` (centres undefined) was 2%.

Source of the values: ChEMBL document CHEMBL4513216, “Probing the Open Global Health Chemical Diversity Library for Multistage-Active Starting Points for Next-Generation Antimalarials” (ACS Infect Dis, 2020).
